Where “and” joins values, the source holds several entries; their conditions need not be identical. Identical values can stand only once.
What was measured:
tumour glucose uptake = assay: Metabolic response by FDG-PET; type: in vivo, human; settings: day 35
In short: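 FDG-PET was done at screening in solid-tumour patients with RECIST-measurable lesions and in all lymphoma patients. Percentage change in SUVmax from baseline was calculated. Metabolic response was defined as an SUVmax decrease >25% per EORTC criteria.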

[1] = Phase I dose-escalation safety and tolerability: adverse events, DLTs, MTD; type: in vivo, human
In short: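 Multicentre, open-label, dose-escalation study. A single oral dose on day 1 was followed one week later by continuous twice-daily dosing, starting at 10 mg. The first three cohorts got solution, later cohorts tablets. AEs were graded by CTC v3.0 from consent to 30 days after stopping. DLT: a CTC grade 3 AE, or a laboratory abnormality with clinical signs, within 42 days (extended from 35). MTD: last dose below the non-tolerated dose.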

[2] = 10 mg BID solution (n=5), CTCAE grade 1–2
[3] = 10 mg BID solution (n=5), CTCAE grade ⩾3
[4] = 20 mg BID solution (n=3), CTCAE grade 1–2
[5] = 20 mg BID solution (n=3), CTCAE grade ⩾3
[6] = 40 mg BID solution (n=6), CTCAE grade 1–2
[7] = 40 mg BID solution (n=6), CTCAE grade ⩾3
[8] = 40 mg BID tablet (n=7), CTCAE grade 1–2
[9] = 40 mg BID tablet (n=7), CTCAE grade ⩾3
[10] = 60 mg BID tablet (n=7), CTCAE grade 1–2
[11] = 60 mg BID tablet (n=7), CTCAE grade ⩾3
[12] = 90 mg BID tablet (n=11), CTCAE grade 1–2
[13] = 90 mg BID tablet (n=11), CTCAE grade ⩾3
[14] = 120 mg BID tablet (n=10), CTCAE grade 1–2
[15] = 120 mg BID tablet (n=10), CTCAE grade ⩾3
[16] = CTCAE grade 3, all cohorts, a patient may have experienced more than one DLT
[17] = Total (n=49), Any grade occurring in cycle 1/2

## COc1ccc(-c2ccc3c(N4CCOC[C@@H]4C)nc(N4CCOC[C@@H]4C)nc3n2)cc1CO [AZD8055]
Tumour glucose uptake; 40 mg tablet BID
  Patients with partial metabolic response by FDG-PET (decrease in SUVmax>25%): 2/5
Tumour glucose uptake; 60 mg BID
  Patients with partial metabolic response by FDG-PET (decrease in SUVmax>25%): 2/5
Tumour glucose uptake; 90 mg BID
  Patients with partial metabolic response by FDG-PET (decrease in SUVmax>25%): 1/7
Tumour glucose uptake; 120 mg BID
  Patients with partial metabolic response by FDG-PET (decrease in SUVmax>25%): 3/9
[1]; [2]
  Fatigue: patients with AZD8055-related AE, n (%): 1 (20) %
  Hyperglycaemia: patients with AZD8055-related AE, n (%): 0%
  Increased ALT: patients with AZD8055-related AE, n (%): 1 (20) %
  Increased AST: patients with AZD8055-related AE, n (%): 1 (20) %
  Increased GGT: patients with AZD8055-related AE, n (%): 0%
  Nausea: patients with AZD8055-related AE, n (%): 2 (40) %
  Stomatitis: patients with AZD8055-related AE, n (%): 0%
[1]; [3]
  Fatigue: patients with AZD8055-related AE, n (%): 0%
  Hyperglycaemia: patients with AZD8055-related AE, n (%): 0%
  Increased ALT: patients with AZD8055-related AE, n (%): 0%
  Increased AST: patients with AZD8055-related AE, n (%): 0%
  Increased GGT: patients with AZD8055-related AE, n (%): 0%
  Nausea: patients with AZD8055-related AE, n (%): 0%
  Stomatitis: patients with AZD8055-related AE, n (%): 0%
[1]; [4]
  Fatigue: patients with AZD8055-related AE, n (%): 0%
  Hyperglycaemia: patients with AZD8055-related AE, n (%): 0%
  Increased ALT: patients with AZD8055-related AE, n (%): 0%
  Increased AST: patients with AZD8055-related AE, n (%): 0%
  Increased GGT: patients with AZD8055-related AE, n (%): 0%
  Nausea: patients with AZD8055-related AE, n (%): 1 (33) %
  Stomatitis: patients with AZD8055-related AE, n (%): 1 (33) %
[1]; [5]
  Fatigue: patients with AZD8055-related AE, n (%): 0%
  Hyperglycaemia: patients with AZD8055-related AE, n (%): 0%
  Increased ALT: patients with AZD8055-related AE, n (%): 1 (33) %
  Increased AST: patients with AZD8055-related AE, n (%): 1 (33) %
  Increased GGT: patients with AZD8055-related AE, n (%): 0%
  Nausea: patients with AZD8055-related AE, n (%): 0%
  Stomatitis: patients with AZD8055-related AE, n (%): 0%
[1]; 40 mg BID solution
  Patients with DLT (grade 3 rise in transaminases): 1
[1]; [6]
  Fatigue: patients with AZD8055-related AE, n (%): 2 (33) %
  Hyperglycaemia: patients with AZD8055-related AE, n (%): 0%
  Increased ALT: patients with AZD8055-related AE, n (%): 0%
  Increased AST: patients with AZD8055-related AE, n (%): 0%
  Increased GGT: patients with AZD8055-related AE, n (%): 1 (17) %
  Nausea: patients with AZD8055-related AE, n (%): 0%
  Stomatitis: patients with AZD8055-related AE, n (%): 1 (17) %
[1]; [7]
  Fatigue: patients with AZD8055-related AE, n (%): 0%
  Hyperglycaemia: patients with AZD8055-related AE, n (%): 0%
  Increased ALT: patients with AZD8055-related AE, n (%): 1 (17) %
  Increased AST: patients with AZD8055-related AE, n (%): 1 (17) %
  Increased GGT: patients with AZD8055-related AE, n (%): 0%
  Nausea: patients with AZD8055-related AE, n (%): 0%
  Stomatitis: patients with AZD8055-related AE, n (%): 0%
[1]; [8]
  Fatigue: patients with AZD8055-related AE, n (%): 1 (14) %
  Hyperglycaemia: patients with AZD8055-related AE, n (%): 1 (14) %
  Increased ALT: patients with AZD8055-related AE, n (%): 0%
  Increased AST: patients with AZD8055-related AE, n (%): 0%
  Increased GGT: patients with AZD8055-related AE, n (%): 0%
  Nausea: patients with AZD8055-related AE, n (%): 1 (14) %
  Stomatitis: patients with AZD8055-related AE, n (%): 0%
[1]; [9]
  Fatigue: patients with AZD8055-related AE, n (%): 0%
  Hyperglycaemia: patients with AZD8055-related AE, n (%): 0%
  Increased ALT: patients with AZD8055-related AE, n (%): 1 (14) %
  Increased AST: patients with AZD8055-related AE, n (%): 0%
  Increased GGT: patients with AZD8055-related AE, n (%): 0%
  Nausea: patients with AZD8055-related AE, n (%): 0%
  Stomatitis: patients with AZD8055-related AE, n (%): 0%
[1]; [10]
  Fatigue: patients with AZD8055-related AE, n (%): 1 (14) %
  Hyperglycaemia: patients with AZD8055-related AE, n (%): 0%
  Increased ALT: patients with AZD8055-related AE, n (%): 1 (14) %
  Increased AST: patients with AZD8055-related AE, n (%): 1 (14) %
  Increased GGT: patients with AZD8055-related AE, n (%): 1 (14) %
  Nausea: patients with AZD8055-related AE, n (%): 0%
  Stomatitis: patients with AZD8055-related AE, n (%): 0%
[1]; [11]
  Fatigue: patients with AZD8055-related AE, n (%): 0%
  Hyperglycaemia: patients with AZD8055-related AE, n (%): 0%
  Increased ALT: patients with AZD8055-related AE, n (%): 0%
  Increased AST: patients with AZD8055-related AE, n (%): 1 (14) %
  Increased GGT: patients with AZD8055-related AE, n (%): 1 (14) %
  Nausea: patients with AZD8055-related AE, n (%): 0%
  Stomatitis: patients with AZD8055-related AE, n (%): 0%
[1]; 90 mg BID tablet
  Patients with DLT (grade 3 rise in transaminases): 1 and 1/9
[1]; [12]
  Fatigue: patients with AZD8055-related AE, n (%): 1 (9) %
  Hyperglycaemia: patients with AZD8055-related AE, n (%): 3 (27) %
  Increased ALT: patients with AZD8055-related AE, n (%): 2 (18) %
  Increased AST: patients with AZD8055-related AE, n (%): 1 (9) %
  Increased GGT: patients with AZD8055-related AE, n (%): 0%
  Nausea: patients with AZD8055-related AE, n (%): 2 (18) %
  Stomatitis: patients with AZD8055-related AE, n (%): 2 (18) %
[1]; [13]
  Fatigue: patients with AZD8055-related AE, n (%): 0%
  Hyperglycaemia: patients with AZD8055-related AE, n (%): 0%
  Increased ALT: patients with AZD8055-related AE, n (%): 1 (9) %
  Increased AST: patients with AZD8055-related AE, n (%): 2 (18) %
  Increased GGT: patients with AZD8055-related AE, n (%): 1 (9) %
  Nausea: patients with AZD8055-related AE, n (%): 0%
  Stomatitis: patients with AZD8055-related AE, n (%): 0%
[1]; 120 mg BID cohort, patients evaluable for DLT
  Patients with DLT (grade 3 rise in transaminases): 3 and 3/9
[1]; [14]
  Fatigue: patients with AZD8055-related AE, n (%): 2 (20) %
  Hyperglycaemia: patients with AZD8055-related AE, n (%): 2 (20) %
  Increased ALT: patients with AZD8055-related AE, n (%): 1 (10) %
  Increased AST: patients with AZD8055-related AE, n (%): 1 (10) %
  Increased GGT: patients with AZD8055-related AE, n (%): 1 (10) %
  Nausea: patients with AZD8055-related AE, n (%): 1 (10) %
  Stomatitis: patients with AZD8055-related AE, n (%): 2 (20) %
[1]; [15]
  Fatigue: patients with AZD8055-related AE, n (%): 0%
  Hyperglycaemia: patients with AZD8055-related AE, n (%): 0%
  Increased ALT: patients with AZD8055-related AE, n (%): 2 (20) %
  Increased AST: patients with AZD8055-related AE, n (%): 2 (20) %
  Increased GGT: patients with AZD8055-related AE, n (%): 0%
  Nausea: patients with AZD8055-related AE, n (%): 0%
  Stomatitis: patients with AZD8055-related AE, n (%): 0%
[1]; BID, DLTs in 3/9 evaluable patients
  Non-tolerated dose: 120 mg
[1]; [16]
  DLTs: Increased ALT, Total (%): 3 (6) %
  DLTs: Increased AST, Total (%): 3 (6) %
[1]; [17]
  Fatigue: patients with AZD8055-related AE, n (%): 8 (16) %
  Hyperglycaemia: patients with AZD8055-related AE, n (%): 6 (12) %
  Increased ALT: patients with AZD8055-related AE, n (%): 11 (22) %
  Increased AST: patients with AZD8055-related AE, n (%): 11 (22) %
  Increased GGT: patients with AZD8055-related AE, n (%): 5 (10) %
  Nausea: patients with AZD8055-related AE, n (%): 7 (14) %
  Stomatitis: patients with AZD8055-related AE, n (%): 6 (12) %
[1]; Total (n=49), CTCAE grade 1–2
  Fatigue: patients with AZD8055-related AE, n (%): 8 (16) %
  Hyperglycaemia: patients with AZD8055-related AE, n (%): 6 (12) %
  Increased ALT: patients with AZD8055-related AE, n (%): 5 (10) %
  Increased AST: patients with AZD8055-related AE, n (%): 4 (8) %
  Increased GGT: patients with AZD8055-related AE, n (%): 3 (6) %
  Nausea: patients with AZD8055-related AE, n (%): 7 (14) %
  Stomatitis: patients with AZD8055-related AE, n (%): 6 (12) %
[1]; Total (n=49), CTCAE grade ⩾3
  Fatigue: patients with AZD8055-related AE, n (%): 0%
  Hyperglycaemia: patients with AZD8055-related AE, n (%): 0%
  Increased ALT: patients with AZD8055-related AE, n (%): 6 (12) %
  Increased AST: patients with AZD8055-related AE, n (%): 7 (14) %
  Increased GGT: patients with AZD8055-related AE, n (%): 2 (4) %
  Nausea: patients with AZD8055-related AE, n (%): 0%
  Stomatitis: patients with AZD8055-related AE, n (%): 0%
[1]; all patients (n=49)
  Fatigue, AE assessed to be related to AZD8055, frequency: 16%
[1]; oral, patients with advanced solid tumours or lymphomas
  Maximum tolerated dose (MTD): 90 mg BID
[1]; three patients, one each in the 60, 90 and 120 mg BID tablet groups
  Patients requiring dose reductions as a result of increased transaminases, assessed to be AZD8055-related: 6%
[1]; within cycles 1 and 2, 11 patients, 7 because of an AE
  Patients with a dose interruption: 22%
